Consider three compounds from paper PMC9274295 (International Journal of Nanomedicine, 2022).

For one assay, the system named is SKOV-3 cells. Kind of assay: Combination index of PTX and CBP. Type of assay: cell-based, Human. The following applies: read-out: IC50 of a single drug. The method in brief:
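SKOV-3 cells cultured in McCoy's 5A with 10% FBS and penicillin-streptomycin at 37°C, 5% CO2. Seeded at 5.0×10³ cells/well and left overnight. Exposed for 48 h to each drug alone and to mixtures at various ratios, with the mixtures' final PTX at 0.2–50.0 μM. CCK-8 added for 2 h, then absorbance read at 450 nm. Data given as mean ± SD, n = 3.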

In the next assay the test system is SKOV-3 tumor. Kind of assay: In vivo targeting. The following applies: 0.11 µg DiR/g i.v., 1-24 h, tumor-bearing NU/NU mice. Put shortly: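 Tumors made by injecting 1.0×10⁷ SKOV-3 cells/100 µL into the right lower abdomen of female NU/NU mice aged 5–6 weeks. At about 400 mm³, mice were randomised to free DiR or DiR-labelled liposomes, given by tail vein. Mice were anaesthetised with 4.0% chloral hydrate and imaged at 1, 2, 6, 12 and 24 h. They were then killed for ex vivo imaging and quantification of the tumor, heart, liver, spleen, lungs and kidneys.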

Where two headings read alike, the source gives them in different places.

As usually defined, the IC50 is the concentration at which inhibition is half-maximal. For the compound `CC(=O)O[C@H]1C(=O)[C@@]2(C)[C@H]([C@H](OC(=O)c3ccccc3)[C@]3(O)C[C@H](OC(=O)[C@H](O)[C@@H](NC(=O)c4ccccc4)c4ccccc4)C(C)=C1C3(C)C)[C@]1(OC(C)=O)CO[C@@H]1C[C@@H]2O` [PTX, Paclitaxel], the IC50 with SKOV-3 cells (Homo sapiens, SK-OV-3, 48 h) is 3.89 µM.
In the case of `N.N.O=C([O-])C1(C(=O)[O-])CCC1.[Pt+2]` [CBP, carboplatin], the IC50 in the assay on SKOV-3 cells (single drug, SKOV-3 cells, 48 h, CCK-8) was 19.2 µM.
Consider `CCCCCCCCCCCCCCCCCCN1/C(=C/C=C/C=C/C=C/C2=[N+](CCCCCCCCCCCCCCCCCC)c3ccccc3C2(C)C)C(C)(C)c2ccccc21.[I-]` [DiR], for which the “Enrichment in the tumor site” value with SKOV-3 tumor is reported as “not enriched in the tumor site”.
